KSHV LANA nucl: inhibitors of KSHV LANA-nucleosome binding, primary screen, biochemical, fluorescence polarization, FITC-LANA1-23, chicken nucleosomes | FITC-LANA1-23 / chicken nucleosome fluorescence polarization; stronger effect = lower value | z-score (concentration not given with the values) | 51,000 compounds, 0.3% hits | AID 720717, 2013;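 active = both repeat wells score below -2 in polarization z-score versus plate sample wells, excluding overly bright wells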
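Assay system: FITC-LANA peptide and chicken nucleosomes; input: 240 nM purified chicken nucleosomes (480 nM peptide binding sites), final; also added: 50 nM FITC-LANA1-23 probe; medium: TEN-BT buffer, pH 7.5; doses: pin-transferred compound, 100 nL; times: 10–45 min, room temperature; technique: fluorescence polarization; replication: duplicates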
BasE inh: BasE siderophore enzyme inhibitors, primary screen, biochemical, Acinetobacter baumannii ATCC 17978, fluorescence polarization; purified BasE, fluorescence polarization binding displacement; inhibition, % (concentration not given with the values); 84,000 compounds, 0.1% hits; AID 485350, 2010; in the data active = inhibition above about 25%, passing the limit was not always enough;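 note: 0% = negative plate control signal and 100% = positive plate control signal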
* marks the source's active call; other numbers are inactive results; nt = no result shown; ! = a repeat was not active. The sample as a whole holds a higher share of hits than the screen did.

SMILES	KSHV LANA nucl	BasE inh
Cc1ccc(C(=O)CSc2nc(C)cc(C)c2C#N)cc1	-1.4	0
COc1ccc(C(C)(C)C)cc1S(=O)(=O)N1CCN(c2ccccc2)CC1	-0.58	1
Nc1nnc(-c2cccs2)c(=O)n1N	nt	31*
NC(c1ccccc1)c1ccccc1	nt	-2
CC(C)(C)CC(C)(C)NC(=O)Nc1cccc(Cl)c1	-2*	2
CCCN1CC=C2C(C1)C(c1ccc(C(=O)OC)cc1)C(C#N)=C(N)C2(C#N)C#N (stereo unspecified)	-1.7	14
O=C(CCN1C(=O)/C(=C\c2ccco2)SC1=S)NN1CCOCC1	2.3	-1
Cc1ccc(NC(=O)/C(C#N)=N/Nc2ccc(C(=O)O)cc2)c(C)c1	nt	4
CCNc1cc(NCC)c2noc3c2c1C(=O)c1ccccc1-3	-0.064	3
COC(=O)c1cc(-c2ccc(C)cc2)no1	0.41	1
CCOC(=O)c1cc(-c2ccc(N(CC)CC)cc2)no1	-4.8*	5
CCOC(=O)C1CSC2(CCCCC2)N1 (stereo unspecified)	0.66	nt
COCCn1c(SCC(=O)NCc2ccc3c(c2)OCO3)nnc1-c1c[nH]c2ccccc12	-2.2*	0
COc1ccc(NC(C)=O)cc1	nt	1
CCOC(=O)c1ccc2nsnc2c1	0.36	0
COCc1cc(C)nc(SCC(=O)c2ccc(O)c(O)c2)c1C#N	nt	37*
COC(=O)c1cc(-c2cocc2C=C(C#N)C#N)ccc1Cl	-4.7*	7
COc1cc(/C=C/C(=O)OCC(=O)Nc2cccc(F)c2)ccc1O	nt	1
O=C(Nc1ccc(N2CCOCC2)cc1)C1CCCN(C(=O)c2ccc(Cl)cc2)C1 (stereo unspecified)	nt	-2
O=C1CSc2sc(=S)sc2S1	nt	28*
CCN1C=CC2=C(C#N)C(N)C(C#N)(C#N)C(c3cccs3)C2C1 (stereo unspecified)	-6.3*	16
Cc1nc2sc(C(=O)OCC(=O)NCc3ccco3)c(C)c2c(=O)[nH]1	nt	0
Nc1cccnc1Nc1ccccc1	-3.1*	24
COC(=O)c1ccc2c(=O)n(NC(=O)C3CC3)c(=S)[nH]c2c1	0.94	3
CCN(CC)CCSc1nc2ccc(OC)cc2[nH]1	0.34	4
SMILES	KSHV LANA nucl	BasE inh
N#CC1=C2SCN(Cc3ccccc3)CN2C(=O)CC1c1cccs1 (stereo unspecified)	-0.44	-1
COC(=O)c1cnn(-c2c(Cl)cccc2Cl)c1C=C(C#N)C#N	-0.88	3
COc1ccc(N/N=C(\C#N)C(=O)Nc2ccccc2C(=O)O)cc1Cl	nt	80*
CN(C)/C=C1\SC(=S)N(c2ccc(Br)cc2)C1=O	-8.9*	8
O=C(OCC(=O)N1CCN(C(=O)c2ccco2)CC1)c1ccc2c(=O)n3c(nc2c1)CCC3	nt	1
CC(=O)Nc1ccc(N/C(C)=C/C(=O)c2cccnc2)cc1	-0.39	39*
Cc1c(C(=O)C(C#N)c2nc3ccccc3[nH]2)oc2c(Cl)cccc12 (stereo unspecified)	nt	-2
COC(=O)c1cc(NC(=O)C2CCCN(S(=O)(=O)N3CCC(C)CC3)C2)cc(C(=O)OC)c1 (stereo unspecified)	-1.5	1
CN(CC1COc2ccccc2O1)C(=O)NC12CC3CC(CC(C3)C1)C2 (stereo unspecified)	nt	30*
CCCCNC(=O)c1ccc2c(c1)NC(=O)C(C)N2 (stereo unspecified)	-3.2*	-6
Cn1c2c(c3ccccc31)C(C)(C)NC(C)(C)C2	0.1	-3
CCN1CC=C2C(C1)C(c1ccc(Cl)s1)C(C#N)=C(N)C2(C#N)C#N (stereo unspecified)	-5.9*	20
Cc1cc(=O)c2cccc(C)c2[nH]1	-0.49	0
O=C(/C=C/c1ccco1)OCCN1C(=O)c2ccccc2C1=O	nt	2
CCn1c(=O)cc(OCC(=O)Nc2cccnc2)c2ccccc21	-0.19	25*
CN=c1scc(-c2ccc(OC(F)F)cc2)n1/N=C/c1ccc(O)cc1	nt	-2
CCCOc1ccc(C2C3CN(CC)CC=C3C(C#N)=C(N)C2(C#N)C#N)cc1OC (stereo unspecified)	-1.6	2
CC1CCN(S(=O)(=O)N2CCCC(C(=O)Nc3ccccc3C(=O)c3ccccc3)C2)CC1 (stereo unspecified)	-2.2*	0
Cc1ccc(/C=N/N=C(/C(=O)c2ccccc2)c2ccccc2)o1	nt	1
CC1=C(C(=O)Nn2cnc3cccc(F)c3c2=N)Sc2ccccc2N1	nt	36*
O=C(CCN1C(=O)/C(=C\C=C\c2ccco2)SC1=S)Nc1ccc(C(=O)O)c(O)c1	-0.23	33*
Cc1ccc2[nH]c(=O)c(CN(Cc3ccccc3)C(=O)c3ccco3)cc2c1	-0.96	4
O=c1[nH]nc2c3c(cccc13)-c1ccccc1-2	1.9	-3
Nn1c(SCc2cc(=O)oc3cc4c(cc23)CCC4)nnc1-c1cccnc1	nt	-9
COc1cc(/C=N/NC(=O)c2ccccc2-n2cccc2)ccc1O	nt	2
SMILES	KSHV LANA nucl	BasE inh
O=C1C=CC(=O)c2c(Cl)ccc(Cl)c21	-0.036	80*
CCN(C(=O)c1cccc(Cl)c1)C1CCCCC1	0.75	0
Cc1nc(SCC(=O)NC2CCCC2)[nH]c(=O)c1Cc1ccccc1	1.3	1
Brc1ccc2c(c1)OCCO2	nt	2
COc1ccc(SCC(=O)c2cn(CCC#N)c3ccccc23)cc1	nt	-3
O=C(CSC1=NNC(c2ccccn2)S1)Nc1cccc(Cl)c1 (stereo unspecified)	-2.1*	2
CCC(=O)Nc1cccc(C2=NN(C(C)=O)C(c3ccc(F)cc3)O2)c1 (stereo unspecified)	-1.1	0
CCCCSC1=C(C#N)C(=O)NC(CO)S1 (stereo unspecified)	-0.75	0
OCC12CC3CCC(CC(C3)C1)C2	0.32	3
Clc1ccc2c(c1)NNc1nncn1-2	-0.2	3
COC(=O)c1ccc(COC(=O)c2c(-c3ccccc3)noc2C)o1	nt	1
Cc1ccc(S(=O)(=O)N2CCN(CC(=O)N=Nc3c(O)[nH]c4c(C)c(C)ccc34)CC2)cc1	nt	-1
CCN(CC)CCCC(C)Nc1c2ccc(Cl)cc2nc2ccc(OC)cc12 (stereo unspecified)	-2.3*!	51
CN(CC1COc2ccccc2O1)C(=O)C1(c2ccccc2)CC1 (stereo unspecified)	nt	3
Cc1cc(O)cc(=O)n1C	0.066	1
CCOC(=O)c1cccc(NC(=O)Cn2nnc(-c3ccc(C)cc3)n2)c1	-0.72	2
Clc1cccc(NCc2ccco2)c1	-0.21	-1
COc1ccc(N2CCN(CC(=O)c3ccc(OC)c(OC)c3)CC2)cc1	-0.21	0
CCn1c(=O)cc(OCC(=O)O)c2ccccc21	-1.1	2
COc1ccccc1-c1noc(-c2cccc(Cl)c2)n1	1.1	-1
CC[C@@]1(O)C(=O)OCc2c1cc1n(c2=O)Cc2cc3c(CN(C)C)c(O)ccc3nc2-1	-9*!	15
Cc1ccc(S(=O)Cc2nc(-c3ccc(C(=O)N4CCOCC4)cc3)oc2C)cc1 (stereo unspecified)	-0.32	-2
C=C(C)Cn1c(CCn2c3ccccc3c3ccccc32)nnc1SCC(=O)OC	-0.32	2
COC(=O)c1sc2nc(-c3ccco3)cc(C(F)(F)F)c2c1N	-1.1	3
NCCCCCCNCc1cccc2c(Cl)cccc12	0.28	nt
CN(C)c1ccc2nc3ccc(=[N+](C)C)cc-3sc2c1	-2.4*	nt
O=C(NCc1ccccc1)c1cccnc1Nc1ccccc1	-1.1	0
COc1ccc(-c2cc(-c3ccco3)nn2-c2nc(-c3ccc(Cl)cc3)cs2)cc1	nt	-1

Bioassay records (PubChem BioAssay)
